Tests used:
[1] = test system: Mycobacterium tuberculosis; assay: Antimycobacterial activity against Mycobacterium tuberculosis H37Rv infected in B6 mouse assessed as assessed as lowest concentration to reduce bacterial burden in lungs to level of reduction achieved with higher doses orally treated in water-20% captisol upto 8 days; assay type: functional, Lung
Procedure, shortened: (§1)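 B6 female mice given intratracheal H37Rv, 105 CFU/mouse in PBS, then oral once-daily treatment on days 1–8 across several doses. On day 9, lung homogenates were plated and CFU counted after 14 days. EDmax taken empirically as the lowest dose giving a lung CFU reduction statistically indistinguishable from higher doses; 5 mice/group.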

[2] = test system: Mycobacterium tuberculosis; assay: Antimycobacterial activity against Mycobacterium tuberculosis H37Rv infected in B6 mouse assessed as 2 log reduction in bacterial burden in lungs orally treated in water-20% captisol upto 8 days; assay type: functional; conditions: Lung, po, 192 h
Procedure, shortened: (§2)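 Female B6 mice, 8–10 weeks old, infected intratracheally under 3% isoflurane with 10^5 CFU H37Rv in 50 μl PBS. Oral dosing once daily from day 1 to day 8 at a range of doses; lungs harvested day 9, homogenized and plated; colonies counted after 14 days. ED99 (2-log CFU/lung reduction versus untreated controls) fitted from individual log10 CFU/lung to a logistic equation; 5 mice/group; 95% CI.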

[3] = test system: Mycobacterium tuberculosis; assay: Antimycobacterial activity against Mycobacterium tuberculosis H37Rv infected in B6 mouse assessed as lowest concentration to reduce bacterial burden in lungs to level of reduction achieved with higher doses orally treated in water upto 8 days; assay type: functional, Lung; procedure, shortened: as §1
[4] = test system: Mycobacterium tuberculosis; assay: Antimycobacterial activity against Mycobacterium tuberculosis H37Rv infected in B6 mouse assessed as 2 log reduction in bacterial burden in lungs orally treated in water upto 8 days; assay type: functional; conditions: Lung, po, 192 h; procedure, shortened: as §2
[5] = test system: Mycobacterium tuberculosis; assay: Antimycobacterial activity against Mycobacterium tuberculosis H37Rv infected in B6 mouse assessed as assessed as lowest concentration to reduce bacterial burden in lungs to level of reduction achieved with higher doses orally treated in water-1% methylcellulose upto 8 days; assay type: functional, Lung; procedure, shortened: as §1
[6] = test system: Mycobacterium tuberculosis; assay: Antimycobacterial activity against Mycobacterium tuberculosis H37Rv infected in B6 mouse assessed as 2 log reduction in bacterial burden in lungs orally treated in water-1% methylcellulose upto 8 days; assay type: functional; conditions: Lung, po, 192 h; procedure, shortened: as §2
[7] = test system: Mycobacterium tuberculosis; assay: Antimycobacterial activity against Mycobacterium tuberculosis H37Rv infected in B6 mouse assessed as 2 log reduction in bacterial burden in lungs orally treated in water-20% encapsine upto 8 days; assay type: functional; conditions: Lung, po, 192 h; procedure, shortened: as §2
[8] = test system: Mycobacterium tuberculosis; assay: Antimycobacterial activity against Mycobacterium tuberculosis H37Rv infected in B6 mouse assessed as assessed as lowest concentration to reduce bacterial burden in lungs to level of reduction achieved with higher doses orally treated in water-20% encapsine upto 8 days; assay type: functional, Lung; procedure, shortened: as §1

SMILES | Emax [5] | ED99 [6] [mg/kg] | further results
COc1c(N2C[C@@H]3CCCN[C@@H]3C2)c(F)cc2c(=O)c(C(=O)O)cn(C3CC3)c12 [MOXIFLOXACIN] |  |  | Emax [1]: 100 mg/kg; ED99 [2]: 27.7 mg/kg
NNC(=O)c1ccncc1 [ISONIAZID] |  |  | Emax [3]: 25 mg/kg; ED99 [4]: 0.95 mg/kg
NC(=O)c1cnccn1 [PYRAZINAMIDE] | >=1000 mg kg-1 | 362 | 
CC(=O)NC[C@H]1CN(c2ccc(N3CCOCC3)c(F)c2)C(=O)O1 [LINEZOLID] | >=300 mg kg-1 | 28 | 
CC[C@@H](CO)NCCN[C@@H](CC)CO [ETHAMBUTOL] | 300 mg/kg | 21.6 | 
CO[C@H]1/C=C/O[C@@]2(C)Oc3c(C)c(O)c4c(O)c(c(/C=N/N5CCN(C)CC5)c(O)c4c3C2=O)NC(=O)/C(C)=C\C=C\[C@H](C)[C@H](O)[C@@H](C)[C@@H](O)[C@@H](C)[C@H](OC(C)=O)[C@@H]1C [RIFAMPIN] |  |  | ED99 [7]: 9.8 mg/kg; Emax [8]: 30 mg/kg
